How the values were obtained:
[1] = MHV370 blood exposure during food dosing of NZB/W F1 mice; type: in vivo, mouse
Summary of the method: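 NZB/W F1 mice were fed diet containing test compound at 0.01% or 0.1%, with fresh food every two weeks. Daily food intake per mouse was calculated per cage. Whole-blood drug concentrations were measured by LC-MS/MS.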

TLR9 = molecular target: T1, TLR9 (Homo sapiens, UniProt Q9NR96); test: Isolated human pDC assay, ODN2216-driven IFN-α; type: cell-based; conditions: fixed dose of MHV370
T1 sequence (Q9NR96 26-1032): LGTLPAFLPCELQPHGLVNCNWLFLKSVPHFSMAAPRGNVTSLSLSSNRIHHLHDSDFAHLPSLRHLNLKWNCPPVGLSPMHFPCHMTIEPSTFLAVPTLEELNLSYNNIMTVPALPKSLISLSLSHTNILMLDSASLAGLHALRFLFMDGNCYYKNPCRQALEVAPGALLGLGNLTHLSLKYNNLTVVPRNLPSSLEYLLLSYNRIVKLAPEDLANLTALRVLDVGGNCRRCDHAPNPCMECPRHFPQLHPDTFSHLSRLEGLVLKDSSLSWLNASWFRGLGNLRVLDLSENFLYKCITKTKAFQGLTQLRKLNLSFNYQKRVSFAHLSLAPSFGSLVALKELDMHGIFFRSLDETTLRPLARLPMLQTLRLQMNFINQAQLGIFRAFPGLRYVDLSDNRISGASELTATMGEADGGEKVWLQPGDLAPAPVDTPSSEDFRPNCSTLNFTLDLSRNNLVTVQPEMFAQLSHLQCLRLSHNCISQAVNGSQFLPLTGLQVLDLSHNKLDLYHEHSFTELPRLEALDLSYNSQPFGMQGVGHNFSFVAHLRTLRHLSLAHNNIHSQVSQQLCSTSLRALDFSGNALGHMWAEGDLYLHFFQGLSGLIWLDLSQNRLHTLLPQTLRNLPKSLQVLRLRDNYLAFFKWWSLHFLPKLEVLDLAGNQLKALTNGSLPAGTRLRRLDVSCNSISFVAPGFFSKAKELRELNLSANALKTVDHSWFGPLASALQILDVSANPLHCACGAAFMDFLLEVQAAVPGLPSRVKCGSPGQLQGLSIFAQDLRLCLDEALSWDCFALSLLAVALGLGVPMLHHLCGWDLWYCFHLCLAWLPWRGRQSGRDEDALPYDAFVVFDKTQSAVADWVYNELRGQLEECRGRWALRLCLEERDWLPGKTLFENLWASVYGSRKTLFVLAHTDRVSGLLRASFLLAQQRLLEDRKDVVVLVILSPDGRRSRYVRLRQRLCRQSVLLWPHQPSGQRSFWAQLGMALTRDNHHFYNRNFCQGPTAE
Summary of the method: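 pDCs were negatively enriched from PBMCs and resuspended in RPMI1640 with 10 ng/mL recombinant human IL-3. They were pre-treated 30 min with test compound or 0.25% v/v DMSO. Stimulation was 20 h at 37°C, 5% CO2 with ssRNA40 (10 μg/mL plus 25 μg/mL DOTAP) or ODN2216 (0.3 μM). IFN-α in supernatants was read by AlphaLisa; viability by CellTiter-Glo.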

mouse blood = test: Cell viability in mouse blood; type: cell-based; conditions: up to 10 μM
Summary of the method: (§1)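 Fresh human blood or 129/Sv mouse blood was taken into citrate and diluted 1:1 with RPMI1640. It was pre-incubated 30 min at 37°C, 5% CO2 with increasing concentrations of test compound or 0.25% v/v DMSO (final). Blood was then stimulated with TLR agonists at doses from earlier work, or with R848 (3 μM), and cytokines were quantified. Viability was checked by ATPlite luminescence.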

TLR4 = TLR4 (Mus musculus, UniProt Q9QUK6); test: Murine whole blood assay, TLR4 activation; type: cell-based; conditions: up to 10 μM, data not shown, n = 4
Summary of the method: as §1

TLR7 = molecular target: T2, TLR7 (Mus musculus, UniProt P58681); type: in vivo; conditions: mice; single oral dose 5 mg/kg
T2 sequence (P58681 27-1050): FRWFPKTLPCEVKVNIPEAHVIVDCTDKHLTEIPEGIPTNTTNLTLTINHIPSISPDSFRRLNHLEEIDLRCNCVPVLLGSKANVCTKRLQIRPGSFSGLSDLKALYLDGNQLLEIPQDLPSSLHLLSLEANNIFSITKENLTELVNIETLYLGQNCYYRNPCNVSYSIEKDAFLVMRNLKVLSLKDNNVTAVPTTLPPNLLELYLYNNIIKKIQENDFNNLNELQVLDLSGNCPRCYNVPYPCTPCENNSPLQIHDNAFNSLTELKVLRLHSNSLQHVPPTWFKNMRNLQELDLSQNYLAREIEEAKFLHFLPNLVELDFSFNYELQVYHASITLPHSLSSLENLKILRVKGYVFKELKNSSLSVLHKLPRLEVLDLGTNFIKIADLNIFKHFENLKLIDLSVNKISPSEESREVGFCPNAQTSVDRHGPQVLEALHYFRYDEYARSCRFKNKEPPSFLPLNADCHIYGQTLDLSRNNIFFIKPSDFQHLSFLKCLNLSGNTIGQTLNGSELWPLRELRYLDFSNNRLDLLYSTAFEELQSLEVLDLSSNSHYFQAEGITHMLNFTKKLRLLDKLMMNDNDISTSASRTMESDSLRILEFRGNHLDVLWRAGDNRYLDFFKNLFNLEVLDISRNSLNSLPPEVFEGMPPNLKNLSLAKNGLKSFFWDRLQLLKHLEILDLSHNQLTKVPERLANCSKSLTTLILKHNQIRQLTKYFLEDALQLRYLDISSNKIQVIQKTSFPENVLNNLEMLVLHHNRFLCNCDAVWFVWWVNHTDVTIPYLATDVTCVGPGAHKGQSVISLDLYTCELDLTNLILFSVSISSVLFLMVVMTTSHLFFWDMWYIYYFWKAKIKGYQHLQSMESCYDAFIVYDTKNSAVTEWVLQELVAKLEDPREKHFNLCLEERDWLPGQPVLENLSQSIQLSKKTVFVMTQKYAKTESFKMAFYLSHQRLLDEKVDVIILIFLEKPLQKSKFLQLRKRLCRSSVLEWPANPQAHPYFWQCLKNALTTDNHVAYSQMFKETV

[2] = system: PMA-mediated ROS secretion from neutrophils; test: Human neutrophil ROS production, PMA stimulation; type: cell-based
Summary of the method: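 Cells were pre-treated 30 min with increasing concentrations of test compound or 0.1% v/v DMSO. They were then stimulated 30 min at 37°C, 5% CO2 with TL8-506 or PMA (50 ng/mL). ROS was detected with 2 μM dihydrorhodamine for 15 min at 37°C and read by flow cytometry. Signals were normalized to vehicle; viability was checked by CellTiter-Glo.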

Sequence of TLR4 (Q9QUK6 26-835): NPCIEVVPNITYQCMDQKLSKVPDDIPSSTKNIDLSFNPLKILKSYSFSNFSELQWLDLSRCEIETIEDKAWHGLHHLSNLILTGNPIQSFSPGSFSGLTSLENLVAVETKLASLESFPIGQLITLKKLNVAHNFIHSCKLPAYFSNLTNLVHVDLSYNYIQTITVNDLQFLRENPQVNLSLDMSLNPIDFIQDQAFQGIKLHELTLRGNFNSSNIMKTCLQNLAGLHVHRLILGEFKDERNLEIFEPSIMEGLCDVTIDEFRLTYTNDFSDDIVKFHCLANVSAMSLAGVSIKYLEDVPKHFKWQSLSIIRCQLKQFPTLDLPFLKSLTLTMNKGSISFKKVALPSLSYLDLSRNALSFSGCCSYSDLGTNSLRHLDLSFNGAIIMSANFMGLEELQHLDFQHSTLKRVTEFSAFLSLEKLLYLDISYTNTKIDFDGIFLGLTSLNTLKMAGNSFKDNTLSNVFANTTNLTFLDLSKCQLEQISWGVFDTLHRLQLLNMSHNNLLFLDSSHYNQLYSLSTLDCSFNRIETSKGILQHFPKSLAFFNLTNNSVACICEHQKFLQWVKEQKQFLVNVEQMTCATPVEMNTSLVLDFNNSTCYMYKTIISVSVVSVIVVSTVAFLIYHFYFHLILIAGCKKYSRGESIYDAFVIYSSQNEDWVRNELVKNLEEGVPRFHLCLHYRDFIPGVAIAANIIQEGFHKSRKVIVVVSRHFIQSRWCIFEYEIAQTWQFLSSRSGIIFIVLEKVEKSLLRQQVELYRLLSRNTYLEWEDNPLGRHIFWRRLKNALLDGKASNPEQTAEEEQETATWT
Sequence of TLR4 (Q9JHF9 19-160 partner): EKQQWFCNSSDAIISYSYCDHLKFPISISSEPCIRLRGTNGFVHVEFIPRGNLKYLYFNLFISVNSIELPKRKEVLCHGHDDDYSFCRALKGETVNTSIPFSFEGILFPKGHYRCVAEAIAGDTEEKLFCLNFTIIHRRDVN

For `Cc1cc(N2CCc3c(c(C)nn3CC34CCC(NC(=O)[C@@H]5COCCN5)(CC3)CC4)C2)c2cnn(C)c2n1` [MHV370, (S)-N-(4-((5-(1,6-dimethyl-1H-pyrazolo[3,4-b]pyridin-4-yl)-3-methyl-4,5,6,7-tetrahydro-1H-pyrazolo[4,3-c]pyridin-1-yl)methyl)bicyclo[2.2.2]octan-1-yl)morpholine-3-carboxamide], the “exposure level in blood” value ([1]; 0.01% MHV370 in food) was 55 nM, the “exposure level in blood” value ([1]; 0.1% MHV370 in food) was 1424 nM and the “ODN2216/TLR9-dependent IFN-α secretion from pDCs” value (TLR9) was “did not block”. For the same compound, the “effect on cell viability” value (mouse blood) was “did not show”, the “functional inhibition of TLR4” value (TLR4) was “did not show functional inhibition” and the “CD69 expression on B cells, ex vivo R848 stimulation of blood” value (TLR7) was “marked inhibition of CD69 expression over a period of 8 h”. The “block of ROS production, PMA stimulation” value [2] was “but not with phorbol myristate acetate”.
